Results on five compounds are retold here after ChEMBL document CHEMBL1147263, “New cinnamylphenols from Dalbergia species with cancer chemopreventive activity” (J Nat Prod, 2003).

Data set [1] concerns Raji. As to the kind of experiment: Inhibition of 12-O-tetradecanoylphorbol-13-acetate-induced EBV-early antigen activation in human Raji cells assessed as EA induction at 0.32 nmol relative to 12-O-tetradecanoylphorbol-13-acetate. Details: scale not given: the % may be the effect or the level left. It counts as cell-based. Conditions: human gammaherpesvirus 4. A digest of the protocol: (§1)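 Raji cells at 10^6 cells/mL resuspended in RPMI 1640 + 10% FCS containing 4 mM n-butyric acid, 32 pmol TPA (20 ng/mL in DMSO) and test compound in DMSO. Incubated 48 h at 37 °C. EA-positive cells scored blind, ≥500 cells per assay. Reported as % EBV-EA activation ± SD relative to the TPA-only control (100%).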

Data set [2] deals with Raji. As to the kind of experiment: Inhibition of 12-O-tetradecanoylphorbol-13-acetate-induced EBV-early antigen activation in human Raji cells assessed as EA induction at 32 nmol relative to 12-O-tetradecanoylphorbol-13-acetate. Conditions: human gammaherpesvirus 4. Details: scale not given: the % may be the effect or the level left. It is filed as cell-based. A digest of the protocol: as §1

The nature of data set [3]: Inhibition of 12-O-tetradecanoylphorbol-13-acetate-induced EBV-early antigen activation in human Raji cells assessed per 32 pmol TPA. It is filed as cell-based, human gammaherpesvirus 4. A digest of the protocol:
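IC50 given as the mol ratio of compound to TPA giving 50% inhibition of EBV-EA activation versus the TPA-only control (32 pmol TPA = 100%). Raji cells were kept in RPMI 1640/10% FCS with 4 mM n-butyric acid and DMSO-dissolved compound at 10–1000 mol ratio, 48 h, 37 °C. EA-positive cells were counted blind, ≥500 per assay.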

The subject of data set [4] is Raji. Nature of the data set: Inhibition of 12-O-tetradecanoylphorbol-13-acetate-induced EBV-early antigen activation in human Raji cells assessed as EA induction at 3.2 nmol relative to 12-O-tetradecanoylphorbol-13-acetate. Details: scale not given: the % may be the effect or the level left. Conditions: human gammaherpesvirus 4. It counts as cell-based. A digest of the protocol: as §1

Data set [5] in a line: Cytotoxicity against human Raji cells assessed as cell viability at 32 nmol after 48 hrs by trypan blue staining method. It counts as cell-based. The following applies: read-out: Activity. A digest of the protocol: (§2)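 Raji cells grown to 10^6 cells/mL, pelleted and resuspended in RPMI 1640 + 10% FCS with 4 mM n-butyric acid, 32 pmol TPA (20 ng/mL) and test compound in DMSO (mol ratio to TPA 10–1000, i.e. 0.32–32 nmol). Incubated 48 h at 37 °C. Viability then counted on a hemocytometer with Trypan Blue. ≥60% survival required for valid EA readings.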

In data set [6] the test system is Raji. Nature of the data set: Inhibition of 12-O-tetradecanoylphorbol-13-acetate-induced EBV-early antigen activation in human Raji cells assessed as EA induction at 16 nmol relative to 12-O-tetradecanoylphorbol-13-acetate. It is filed as cell-based. Details: scale not given: the % may be the effect or the level left. The following applies: human gammaherpesvirus 4. A digest of the protocol:
as §1

Data set [7] is described as follows: Cytotoxicity against human Raji cells assessed as cell viability at 3.2 nmol after 48 hrs by trypan blue staining method. It counts as cell-based. Conditions: read-out: Activity. A digest of the protocol:
as §2

Data set [8] can be described thus: Cytotoxicity against human Raji cells assessed as cell viability at 16 nmol after 48 hrs by trypan blue staining method. The following applies: read-out: Activity. It is filed as cell-based. A digest of the protocol:
as §2

Data set [9] can be described thus: Cytotoxicity against human Raji cells assessed as cell viability at 0.32 nmol after 48 hrs by trypan blue staining method. It is filed as cell-based. Conditions: read-out: Activity. A digest of the protocol: as §2

As to `CC1=C(/C=C/C(C)=C/C=C/C(C)=C/C=C/C=C(C)/C=C/C=C(C)/C=C/C2=C(C)CCCC2(C)C)C(C)(C)CCC1` [BETA CAROTENE], the Activity in data set [1] was determined as 100%; in data set [2], 9.1%. Also, the IC50 in data set [3] amounted to 400 molar ratio.
`COc1c(O)cccc1/C=C/Cc1ccc(O)c(OC)c1OC` [DALBERATIN A]: the Activity in data set [1] came to 85.1%; in [2] it was 0%; in [4], 63.6%; in [6], 18.5%. Also, in data set [5], the viability at 48 h, 32 nmol came to 60%. In addition, the viability at 48 h, 3.2 nmol in [7] was over 80%. In [3], this compound came in with an IC50 of 213 molar ratio. Moreover, the viability at 48 h, 16 nmol in data set [8] was over 80%. Besides, in [9], the viability at 48 h, 0.32 nmol is over 80%.
Regarding `COc1ccc(O)c(/C=C/Cc2ccc(O)c(OC)c2OC)c1` [DALBERATIN B], the Activity amounted to 91.7% in [1], 0% in data set [2], 68.3% in data set [4] and 31.1% in [6]. In addition, the viability at 48 h, 32 nmol in data set [5] was 70%. In data set [7], the viability at 48 h, 3.2 nmol is over 80%. For the same compound, the IC50 in data set [3] stood at 303 molar ratio. Besides, the viability at 48 h, 16 nmol in [8] is over 80%. In addition, the viability at 48 h, 0.32 nmol in data set [9] was over 80%.
As for `COc1ccc(C/C=C/c2cccc(O)c2OC)c(OC)c1O` [DALBERATIN C], the Activity in [1] was found to be 86.7%; in data set [2], 0%; in [4], 65%; in data set [6], 20.9%. Moreover, the viability at 48 h, 32 nmol in data set [5] is 60%. Further, the viability at 48 h, 3.2 nmol in data set [7] was over 80%. Besides, the IC50 in data set [3] was determined as 223 molar ratio. In data set [8], the viability at 48 h, 16 nmol was over 80%. Further, the viability at 48 h, 0.32 nmol in data set [9] was over 80%.
On to `COc1c(O)cccc1/C=C/Cc1ccc(O)c(O)c1OC` [DALBERATIN E], for which the Activity in data set [1] is 82%; in data set [2] it was 0%; in [4] it was 60.3%; in [6], 16.4%. For the same compound, the viability at 48 h, 32 nmol in data set [5] is 70%. For the same compound, the viability at 48 h, 3.2 nmol in data set [7] is over 80%. The compound further gave an IC50 in data set [3] of 209 molar ratio. For the same compound, the viability at 48 h, 16 nmol in data set [8] is over 80%. Moreover, the viability at 48 h, 0.32 nmol in [9] is over 80%.
